Experimental data as given in ChEMBL document CHEMBL1126902, “Synthesis, chemical reactivity, and antitumor evaluation of congeners of carmethizole hydrochloride, an experimental "acylated vinylogous carbinolamine" tumor inhibitor” (J Med Chem, 1993).

Columns and labels:
[1] = Concentration required to inhibit tumor growth in PSN-1, human pancreatic carcinoma cell line; type: functional
Procedure, shortened: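 PSN-1 pancreatic carcinoma cells exposed to compound dissolved in RPMI-1640 plus HEPES at its maximum soluble concentration for 72 h. Read-out by sulforhodamine B colorimetric assay.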

L1210 (Mus musculus) = assay: Concentration required to inhibit tumor growth in L1210, murine lymphocytic leukemia cell line
A549 = assay: Concentration required to inhibit tumor growth in A549, human lung carcinoma (NSCLC) cell line; type: functional, cell-based
Procedure, shortened: (§1)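 Cells grown in RPMI 1640 with 5% fetal calf serum, 5% NuSerum IV and 20 mM HEPES, seeded and allowed to adhere overnight. Compound dissolved in RPMI-1640 plus HEPES and tested over a 5 log range (10 concentrations) for 72 h. Read-out by sulforhodamine B assay. Median-effect dose derived by nonlinear regression of the concentration-effect curve.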

[2] = Concentration required to inhibit tumor growth in […], human breast adenocarcinoma cell line; type: functional; procedure, shortened: as §1
HT-29 = assay: Concentration required to inhibit tumor growth in HT29, human colon adenocarcinoma cell line; type: functional, cell-based; settings: Homo sapiens, HT-29; procedure, shortened: as §1
[3] = Change in tumor cell population in ip implanted LOX amelanotic melanoma in mice after administration of compound at 188 mg/kg; type: functional, Mus musculus; settings: route intraperitoneal
Procedure, shortened: (§2)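 Female CD2F1 mice were implanted ip with ascitic fluid holding ca. 1.7×10^6 LOX cells. Dosing was ip on days 1, 5 and 9, starting 24 h after implantation, by exact body weight, as a solution or suspension in saline plus Tween 80, freshly prepared daily. KE is the net log change in viable tumor cells from start to end of treatment. Bracketed KE assumes Poisson survival, with 60-day survivors tumor-free.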

P388 [4] = assay: Change in tumor cell population in ip implanted P388 Leukemia in mice after administration of compound at 47 mg/kg; type: functional, Mus musculus; settings: route intraperitoneal
Procedure, shortened: (§3)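 P388 leukemia: ascitic fluid with ca. 5.2×10^6 cells inoculated ip into Portage-CD₂F₁ female mice. Drug given ip on days 1-5, starting 24 h after inoculation, dosed by average body weight. Vehicle was saline plus Tween 80, as a solution or suspension. KE = net log change in viable tumor cells from start to end of treatment.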

[5] = Percent increase in life span of dying mice tested in vivo at 94 mg/kg against ip implanted LOX amelanotic melanoma in mice (60-day survivors); type: functional; settings: Mus musculus, 1440 h, route intraperitoneal
Procedure, shortened: (§4)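 Nude CD2F1 female mice were implanted ip with ascitic fluid containing ca. 1.7×10^6 LOX amelanotic melanoma cells. Drug was given ip on days 1, 5 and 9, starting 24 h after implantation, and dosed by exact body weight. Solutions or suspensions were made fresh daily in saline plus Tween 80. %ILS was calculated from the median day of death of dying mice versus controls, excluding 60-day survivors.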

[6] = Change in tumor cell population in ip implanted LOX amelanotic melanoma in mice after administration of compound at 23.5 mg/kg; type: functional, Mus musculus; settings: route intraperitoneal; procedure, shortened: as §2
P388 [7] = assay: Percent increase in life span of dying mice tested in vivo at 11.8 mg/kg against ip implanted P388 Leukemia in mice; type: functional; settings: Mus musculus, route intraperitoneal
Procedure, shortened: (§5)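 Portage-CD2F1 female mice inoculated ip with ascitic fluid carrying ca. 5.2×10^6 P388 leukemia cells. Drug given ip daily on days 1-5, starting 24 h after inoculation, dosed by average body weight. %ILS is from the median day of death of dying mice versus controls.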

P388 [8] = assay: Change in tumor cell population in ip implanted P388 Leukemia in mice after administration of compound at 11.8 mg/kg; type: functional, Mus musculus; settings: route intraperitoneal
Procedure, shortened: (§6)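 Female Portage-CD2F1 mice were inoculated ip with ascitic fluid holding ca. 5.2×10^6 P388 cells. Dosing was ip on days 1-5, starting 24 h after inoculation, by average body weight, as a solution or suspension in saline plus Tween 80. KE is the net log change in viable tumor cell population from start to end of the treatment period.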

[9] = Percent increase in life span of dying mice tested in vivo at 47 mg/kg against ip implanted LOX amelanotic melanoma in mice (60-day survivors); type: functional; settings: Mus musculus, 1440 h, route intraperitoneal
Procedure, shortened: (§7)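 Female CD2F1 mice implanted ip with ascitic fluid carrying ca. 1.7×10^6 LOX amelanotic melanoma cells. Drug given ip on days 1, 5 and 9, starting 24 h after implant, dosed by exact body weight; solutions or suspensions made fresh daily. %ILS is from the median day of death of dying mice versus controls, excluding 60-day survivors.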

P388 [10] = assay: Percent increase in life span of dying mice tested in vivo at 94 mg/kg against ip implanted P388 Leukemia in mice; type: functional; settings: Mus musculus, route intraperitoneal
Procedure, shortened: (§8)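 Portage-CD2F1 female mice were inoculated ip with ascitic fluid containing ca. 5.2×10^6 P388 leukemia cells. Drug was given ip daily on days 1-5, starting 24 h after inoculation, and dosed by average body weight. %ILS was calculated from the median day of death of dying mice versus controls.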

P388 [11] = assay: Change in tumor cell population in ip implanted P388 Leukemia in mice after administration of compound at 23.5 mg/kg; type: functional, Mus musculus; settings: route intraperitoneal; procedure, shortened: as §6
[12] = Percent increase in life span of dying mice tested in vivo at 23.5 mg/kg against ip implanted LOX amelanotic melanoma in mice (60-day survivors); type: functional; settings: Mus musculus, 1440 h, route intraperitoneal; procedure, shortened: as §7
P388 [13] = assay: Percent increase in life span of dying mice tested in vivo at 23.5 mg/kg against ip implanted P388 Leukemia in mice; type: functional; settings: Mus musculus, route intraperitoneal; procedure, shortened: as §5
P388 [14] = assay: Change in tumor cell population in ip implanted P388 Leukemia in mice after administration of compound at 94 mg/kg; type: functional, Mus musculus; settings: route intraperitoneal; procedure, shortened: as §3
[15] = Change in tumor cell population in ip implanted LOX amelanotic melanoma in mice after administration of compound at 94 mg/kg; type: functional, Mus musculus; settings: route intraperitoneal; procedure, shortened: as §2
[16] = Change in tumor cell population in ip implanted LOX amelanotic melanoma in mice after administration of compound at 47 mg/kg; type: functional, Mus musculus; settings: route intraperitoneal; procedure, shortened: as §2
[17] = Percent increase in life span of dying mice tested in vivo at 188 mg/kg against ip implanted LOX amelanotic melanoma in mice (60-day survivors); type: functional; settings: Mus musculus, 1440 h, route intraperitoneal; procedure, shortened: as §7
P388 [18] = assay: Percent increase in life span of dying mice tested in vivo at 47 mg/kg against ip implanted P388 Leukemia in mice; type: functional; settings: Mus musculus, route intraperitoneal; procedure, shortened: as §5
P388 [19] = assay: Percent increase in life span of dying mice tested in vivo at 45.5 mg/kg against ip implanted P388 Leukemia in mice; type: functional; settings: Mus musculus, route intraperitoneal; procedure, shortened: as §5
P388 [20] = assay: Change in tumor cell population in ip implanted P388 Leukemia in mice after administration of compound at 91 mg/kg; type: functional, Mus musculus; settings: route intraperitoneal; procedure, shortened: as §3
[21] = Change in tumor cell population in ip implanted LOX amelanotic melanoma in mice after administration of compound at 22.75 mg/kg; type: functional, Mus musculus; settings: route intraperitoneal; procedure, shortened: as §2
[22] = Change in tumor cell population in ip implanted LOX amelanotic melanoma in mice after administration of compound at 182 mg/kg; type: functional, Mus musculus; settings: route intraperitoneal; procedure, shortened: as §2
P388 [23] = assay: Percent increase in life span of dying mice tested in vivo at 91 mg/kg against ip implanted P388 Leukemia in mice; type: functional; settings: Mus musculus, route intraperitoneal; procedure, shortened: as §8
P388 [24] = assay: Change in tumor cell population in ip implanted P388 Leukemia in mice after administration of compound at 11.4 mg/kg; type: functional, Mus musculus; settings: route intraperitoneal; procedure, shortened: as §6
P388 [25] = assay: Percent increase in life span of dying mice tested in vivo at 11.4 mg/kg against ip implanted P388 Leukemia in mice; type: functional; settings: Mus musculus, route intraperitoneal; procedure, shortened: as §5
P388 [26] = assay: Change in tumor cell population in ip implanted P388 Leukemia in mice after administration of compound at 45.5 mg/kg; type: functional, Mus musculus; settings: route intraperitoneal; procedure, shortened: as §3
[27] = Change in tumor cell population in ip implanted LOX amelanotic melanoma in mice after administration of compound at 45.5 mg/kg; type: functional, Mus musculus; settings: route intraperitoneal; procedure, shortened: as §2
P388 [28] = assay: Percent increase in life span of dying mice tested in vivo at 22.8 mg/kg against ip implanted P388 Leukemia in mice; type: functional; settings: Mus musculus, route intraperitoneal; procedure, shortened: as §5
[29] = Percent increase in life span of dying mice tested in vivo at 45.5 mg/kg against ip implanted LOX amelanotic melanoma in mice (60-day survivors); type: functional; settings: Mus musculus, 1440 h, route intraperitoneal; procedure, shortened: as §7
P388 [30] = assay: Change in tumor cell population in ip implanted P388 Leukemia in mice after administration of compound at 22.8 mg/kg; type: functional, Mus musculus; settings: route intraperitoneal; procedure, shortened: as §6
[31] = Change in tumor cell population in ip implanted LOX amelanotic melanoma in mice after administration of compound at 91 mg/kg; type: functional, Mus musculus; settings: route intraperitoneal; procedure, shortened: as §2
[32] = Percent increase in life span of dying mice tested in vivo at 182 mg/kg against ip implanted LOX amelanotic melanoma in mice (60-day survivors); type: functional; settings: Mus musculus, 1440 h, route intraperitoneal; procedure, shortened: as §7
[33] = Percent increase in life span of dying mice tested in vivo at 91 mg/kg against ip implanted LOX amelanotic melanoma in mice (60-day survivors); type: functional; settings: Mus musculus, 1440 h, route intraperitoneal; procedure, shortened: as §4
[34] = Percent increase in life span of dying mice tested in vivo at 22.75 mg/kg against ip implanted LOX amelanotic melanoma in mice (60-day survivors); type: functional; settings: Mus musculus, 1440 h, route intraperitoneal; procedure, shortened: as §7

CNC(=O)OCc1nc2n(c1COC(=O)NC)CCS2
IC50 [1]: 118 µM
IC50 (L1210 (Mus musculus)): 11 µM
IC50 (A549): 190 µM
IC50 [2]: 147 µM
IC50 (HT-29): 108 µM

CNC(=O)OCc1nc(SC(C)C)n(C)c1COC(=O)NC
KE [3]: -0.2
KE (P388 [4]): 0.9
ILS at 94 mg/kg [5]: 28%
KE [6]: 1.3
ILS at 11.8 mg/kg (P388 [7]): 31%
KE (P388 [8]): 0.6
ILS at 47 mg/kg [9]: 24%
ILS at 94 mg/kg (P388 [10]): 59%
KE (P388 [11]): 1
ILS at 23.5 mg/kg [12]: 13%
ILS at 23.5 mg/kg (P388 [13]): 25%
KE (P388 [14]): -1.5
KE [15]: 0.6
KE [16]: 0.7
ILS at 188 mg/kg [17]: 45%
ILS at 47 mg/kg (P388 [18]): 27%

CNC(=O)OCc1nc([S+](C)[O-])n(C)c1COC(=O)NC (configuration not stated)
ILS at 45.5 mg/kg (P388 [19]): 27%
KE (P388 [20]): 1.3
KE [21]: 2
KE [22]: 1.8
ILS at 91 mg/kg (P388 [23]): 17%
KE (P388 [24]): 1.4
ILS at 11.4 mg/kg (P388 [25]): 10%
KE (P388 [26]): 0.9
KE [27]: 2
ILS at 22.8 mg/kg (P388 [28]): 10%
ILS at 45.5 mg/kg [29]: -8%
KE (P388 [30]): 1.4
KE [31]: 2
ILS at 182 mg/kg [32]: 2%
ILS at 91 mg/kg [33]: -8%
ILS at 22.75 mg/kg [34]: -7%
